Source: PubChem
Runt-SMMHC FRET – blocks binding of human RUNX1 Runt domain to CBFb-SMMHC; inhibition, % at 20 µM; Cerulean-Runt/Venus-CBFb-SMMHC FRET ratio 530/480, 1 h; AID 1434; Q01196+Q13951; hit rate 0.74% among 220,000;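 active = mean inhibition across duplicate retests at 20 µM reaching about 50%, limit read from the data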;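 also: 0% = DMSO wells and 100% = wells with excess untagged CBFb-SMMHC; inhibitors lower the FRET ratio by blocking Runt binding to CBFb-SMMHC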
Target sequence (Q01196 whole entry, looked up, the tested form may be a part): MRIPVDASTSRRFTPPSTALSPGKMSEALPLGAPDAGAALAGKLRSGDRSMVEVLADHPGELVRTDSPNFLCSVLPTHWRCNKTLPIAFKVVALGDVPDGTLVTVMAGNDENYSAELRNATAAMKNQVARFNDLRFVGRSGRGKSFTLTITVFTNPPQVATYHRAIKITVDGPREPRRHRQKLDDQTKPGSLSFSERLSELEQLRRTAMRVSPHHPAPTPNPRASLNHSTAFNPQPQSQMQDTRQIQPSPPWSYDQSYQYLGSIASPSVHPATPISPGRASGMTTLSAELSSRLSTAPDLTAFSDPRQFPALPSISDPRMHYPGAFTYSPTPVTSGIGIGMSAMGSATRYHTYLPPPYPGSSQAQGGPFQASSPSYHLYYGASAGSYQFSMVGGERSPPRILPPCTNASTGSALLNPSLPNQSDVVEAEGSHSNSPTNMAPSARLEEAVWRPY
Target sequence (Q13951 whole entry, looked up, the tested form may be a part): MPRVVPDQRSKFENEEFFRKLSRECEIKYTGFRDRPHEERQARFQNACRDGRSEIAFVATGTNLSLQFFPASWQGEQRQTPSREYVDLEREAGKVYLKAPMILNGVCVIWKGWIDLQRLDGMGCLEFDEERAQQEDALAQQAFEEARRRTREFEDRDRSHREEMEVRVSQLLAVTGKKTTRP
Runt-CBFb FRET – Runt domain-CBFb interaction inhibition; inhibition, % at 20 µM; AID 1496; Q01196+Q13951; Cerulean-Runt/Venus-CBFb FRET ratio 530/480, 1 h; hit rate 0.46% among 220,000;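 active = inhibition over about 50% at 20 µM in the single-dose screen, limit read from the data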;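 also: 0% = DMSO wells and 100% = excess unlabeled CBFb competitor control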
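Assay system: Cerulean-Runt domain fusion protein, energy donor; Signal: fluorescence energy transfer, 422 nm excitation, 530/480 nm emission; Timing: 1 h compound exposure, room temperature; Control set: unlabeled CBFb; Medium: Tris buffer pH 7.5 with salts and BSA; Compound: single test concentration of 20 µM, 1% DMSO final; Probe or stimulus: Venus-CBFb 100 nM.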
RanGTP-Impb inh – disruptors of Ran-importin-beta complex formation – biochemical, FRET, CFP-Ran, YFP-importin-beta, homogeneous, primary screen; hit rate 1.1% among 300,000; cell-free CFP-Ran/YFP-importin-beta FRET ratio; inhibition, % (concentration not given with the values);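 active = more than half of the replicate wells show a fall in the fluorescence ratio signal beyond about 16%, limit read from the data, passing the limit was not always enough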;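 also: 0% = DMSO wells and 100% = Ran loaded with GDP instead of GTP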
CaV13 FRET inh – Primary screen for inhibitors of IQ motif and Ca2+-dependent inactivation inhibitor domain binding in CACNA1D, Förster resonance energy transfer in living cells, … | HEK cells, CFP/YFP FRET ICDI-IQ, plate reader, 10 min; percent FRET-ratio fall versus neutral wells | hit rate 0.098% among 340,000 | inhibition, % at 12.3 µM;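 active = mean replicate inhibition of at least 30% and at least 1% of replicates passing that level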;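 also: 0% = median of the neutral control wells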
* marks the source's active call; other numbers are inactive results; / = not tested or not shown. A selection: hits, their analogues and other compounds. The true share with any hit is near 1.2%.

SMILES	Runt-SMMHC FRET	Runt-CBFb FRET	RanGTP-Impb inh	CaV13 FRET inh
COc1ccc(CCNC(=O)c2ccccc2OCc2c(C)noc2C)cc1	/	/	/	-2
O=Cc1cccc2ccc3cccc(C(=O)O)c3c12	/	/	2	-17
CCCCC1OC23CCCCC2C(C#N)(C#N)C1(C#N)C(=N)O3 (centres undefined)	81	24	53*	-6
CCOC(=O)c1c(-c2ccc(C)s2)csc1N	-2	10	24*	3
COc1ccccc1C(=O)NC(=S)NNC(=O)c1sc2ccccc2c1Cl	-4	0	49*	-4
CSc1nc(N)c(C#N)c(-c2ccc(Cl)cc2)c1C#N	-6	-3	5	-5
COc1ccc(CNc2nc3ccccc3s2)cc1OC	/	/	6	-2
COc1ccc2[nH]c3c(C)c4ccncc4c(C)c3c2c1	22	11	45*	/
Cc1cccn2c(=O)c3cc(C(=O)NCC4CCCO4)c(=N)n(Cc4cccnc4)c3nc12 (centres undefined)	57*	18	/	1
O=C(Nc1cccs1)NC1CCCC1	-19	0	2	/
CC(=O)Oc1ccc2c(C)cc(=O)oc2c1	19	9	0	-2
O=Cc1sc([O-])nc1-[n+]1ccc2ccccc2c1	2	8	28*	/
CCc1nc2ccc(C(=O)NCCc3c[nH]c4ccccc34)cn2c1N(C)Cc1nccn1C	/	/	/	-8
CCOC(=O)C(NC(=O)CC)(Nc1sc2c(c1C(=O)OC)CCN(C)C2)C(F)(F)F (centres undefined)	32	8	38*	-4
NSc1nc(N)c2nc(-c3ccccc3)c(-c3ccccc3)nc2n1	69*	43	36*	-5
O=C(Oc1ccccc1N1CCOCC1)c1sccc1Br	-8	0	-3	-5
O=c1c2ccccc2oc2cc(C#CC3(O)CCCCC3)ccc12	/	/	-3	-9
COc1ccc(C2=CC(c3c(C)nn(-c4ccccc4)c3Cl)n3nnnc3N2)cc1OC (centres undefined)	86*	31	/	/
Nc1nc(Cl)cc(Nc2ccccc2Cl)n1	-4	2	-4	-4
O=C(O)/C=C/c1ccc(S(=O)(=O)Nc2ccc3[nH]c(=O)[nH]c3c2)cc1	/	/	27*	-8
O=c1oc2c3c4c(cc2c(C(F)(F)F)c1CCN1CCOCC1)CCCN4CCC3	-132	-232	-169	-12
Cc1ccc(-n2c(C)nc3c(cnn3-c3ccc(C)c(C)c3)c2=O)cc1C	4	-1	30*	-6
CN(C)CCCn1c(N)c(C#N)c2nc3ccccc3nc21	80*	9	61*	-4
COC(=O)NC(Nc1sc2c(c1C(N)=O)CCCC2)(C(=O)OC)C(F)(F)F (centres undefined)	2	11	5	-4
CCCN1CCc2nc(SCC(=O)Nc3ccc(C)c(Cl)c3)[nH]c(=O)c2C1	/	/	3	-7
SMILES	Runt-SMMHC FRET	Runt-CBFb FRET	RanGTP-Impb inh	CaV13 FRET inh
CCNC(=O)N1C(CC(=O)OCC)C(=O)NC2CCCCC21 (centres undefined)	3	0	2	-7
Cc1ccc(CN2CCN(C(=O)CCN3C(=O)c4ccccc4C3=O)CC2)cc1	5	108*	6	/
O=C(O)CCC(=O)N1CCN(c2nc(-c3ccccc3)c3ccccc3n2)CC1	/	/	12	-6
COC(=O)[C@]12C[C@H](CC(=O)NCCC(C)C)C(=O)N(CCC3=CCCCC3)C1=C[C@H](C(C)(C)C)O[C@@H]2C	/	/	/	-9
Cc1ccc2cc(C#N)c(N3CCCN(C(=O)c4cnccn4)CC3)nc2c1	/	/	6	-3
N=c1oc2c3c4c(cc2cc1C(=O)Nc1ccccc1)CCCN4CCC3	61*	32	133*	/
CC(=O)c1ccccc1Oc1nc(CN2CCOCC2)nc2scc(-c3cccs3)c12	-28	-11	1	-6
CC(=O)Nc1sc2c(c1C(N)=O)CCN(Cc1ccccc1)C2	130*	9	162*	11
CCCCCCCCN1C(=O)[C@H](CC(=O)NCCCCc2ccccc2)C[C@@]2(C(=O)OC)CC(C)(C)CC=C12	/	/	/	-15
Cc1ccc2c(n1)sc1c(-c3ccc(Br)cc3)c(C#N)c(N)nc12	92	32	79*	/
CCc1ccc(/C=C2\Oc3c(ccc(O)c3CN3CCN(CCO)CC3)C2=O)cc1	81*	12	12	-14
